Consider two molecules from article PMC6122986 (The Journal of Cell Biology, 2018).

Test [1] deals with MTs in Drosophila S2 cells. Nature of the test: Plus end-directed motility on MTs in cells. The format is cell-based. To be noted: TIRF microscopy, interphase S2 cells. The essentials:
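Live TIRF imaged mCherry-tagged constructs on cortical MTs of interphase S2 cells. Cells were plated on concanavalin A-coated glass after 16–18 h CuSO4 induction at 500 µM (high) or 25 µM (low). Frames were taken every 1 s (single colour) or 2 s (dual colour, with GFP-α-tubulin). Velocities came from manually tracking motile puncta, with kymographs for direction.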

The test system of test [2] is MTs in Drosophila S2 cells. Nature of the test: MT association / localization in Drosophila S2 cells by live cell imaging. The format is cell-based. To be noted: fixation with paraformaldehyde and permeabilization with detergent. Summed up: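 Drosophila S2 cells were grown in Schneider's medium with 10% heat-inactivated FBS at 25°C. Lines stably expressing C-terminally mCherry-tagged NOD truncations from a copper-inducible pMT vector were selected with blasticidin and/or hygromycin. Expression was induced with 500 µM or 25 µM CuSO4 for 16–18 h. Cells were imaged live on concanavalin A-coated glass and MT association scored as weak or strong. Retention was also checked after paraformaldehyde fixation and detergent permeabilization.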

The target of test [3] is FITC-labeled NOD "PT" motif-1 peptide (Drosophila melanogaster). Nature of the test: MST.

B1: NOD485: NOD truncation (1–485) that encompasses the motor domain and the noncanonical neck extension region (protein, UniProt P18105 1-485, looked up, fragment)
chain: MEGAKLSAVRIAVREAPYRQFLGRREPSVVQFPPWSDGKSLIVDQNEFHFDHAFPATISQDEMYQALILPLVDKLLEGFQCTALAYGQTGTGKSYSMGMTPPGEILPEHLGILPRALGDIFERVTARQENNKDAIQVYASFIEIYNEKPFDLLGSTPHMPMVAARCQRCTCLPLHSQADLHHILELGTRNRRVRPTNMNSNSSRSHAIVTIHVKSKTHHSRMNIVDLAGSEGVRRTGHEGVARQEGVNINLGLLSINKVVMSMAAGHTVIPYRDSVLTTVLQASLTAQSYLTFLACISPHQCDLSETLSTLRFGTSAKKLRLNPMQVARQKQSLAARTTHVFRQALCTSTAIKSNAANHNSIVVPKSKYSTTKPLSAVLHRTRSELGMTPKAKKRARELLELEETTLELSSIHIQDSSLSLLGFHSDSDKDRHLMPPPTGQEPRQASSQNSTLMGIVEETEPKESSKVQQSMVAPTVPTTVRCQL
Take B1: the “motility on MTs in cells (in words)” value in test [1] is listed as “motility was not obvious”. For the same molecule, the “MT localization upon fixation (in words)” value in test [2] is “significantly reduced upon fixation”.

B2: Drosophila GST-EB1 (natural protein)
chain: MAVNVYSTNVTSENLSRHDMLAWVNDCLQSQFSKIEELCTGAAYCQFMDMLFPNSVPVKRVKFRTNLEHEYIQNFKILQAGFKKMSVDKIIPIDKLVKGRFQDNFEFLQWFKKFFDANYDGRDYDASAVREGAPMGFGSGAVKSLPGTAASGVSSSYRRGPSATTRPAMTSAVKPISKVLPRTNNAAPASRINACANSTGTVKKNDVSNSVNNQQIEEMSNQVMDMRINLEGLEKERDFYFSKLRDIEILCQEADDAEAHPIIQKILDILYATEDGFAPPDDAPPEDEEY
What is called Kd is the free concentration of one partner at which half of the binding sites on the other are occupied at equilibrium, for simple one-to-one binding. Read a low Kd as a tighter complex. Molecule B2 yielded a Kd in test [3] of 725 nM.
